Legend:
Canis familiaris [1] = experiment: Heart contractility was measured in anesthetized dogs (iv); format: functional; conditions: Canis lupus familiaris
In short: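 Mongrel dogs of either sex (7–14 kg), pentobarbital-anesthetized (35 mg/kg iv), ventilated, kept at 37–38 °C. Right-ventricular Walton-Brodie strain-gauge arch at 50 g tension. Increasing log doses given iv via femoral vein at 5-min intervals, peak response recorded. ED50 (dose for 50% contractility rise) by linear regression, mean ± SEM. Separate animal group per drug.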

Canis familiaris [2] = experiment: Percent increase in heart rate was measured in anesthetized dogs; format: functional, Canis lupus familiaris
In short: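 Heart rate taken from a cardiometer triggered by the femoral arterial pressure pulse, in pentobarbital-anesthetized (35 mg/kg iv), ventilated mongrel dogs (7–14 kg). Escalating iv log doses at 5-min intervals. Reported as percent change from control at the inotropic ED50 dose.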

Canis familiaris [3] = experiment: Percent decrease in mean arterial blood pressure was measured in anesthetized dogs; format: functional, Canis lupus familiaris
In short: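 Pentobarbital-anesthetized (35 mg/kg iv), ventilated mongrel dogs of either sex (7–14 kg). Mean arterial pressure recorded via femoral arterial catheter and pressure transducer. Log doses given iv at 5-min intervals. Value is percent change from control at the inotropic ED50 dose.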

| Structure (SMILES) | ED50 (Canis familiaris [1]) | Increase in HR (Canis familiaris [2]) | Decrease in MAP (Canis familiaris [3]) |
| --- | --- | --- | --- |
| O=C1CCC(c2ccc(-c3ccncc3)cc2)=NN1 | 0.146 mg/kg | 19.1% | 29.9% |
| O=C1CCC(c2ccc(-c3cccnc3)cc2)=NN1 | 0.0194 mg/kg | 7.5% | 12.7% |
| O=C1CCC(c2ccc3c(c2)CCC(=O)N3)=NN1 | 0.0032 mg/kg | 13.2% | 16.1% |
| O=C1CCC(c2ccccc2)=NN1 | 6.33 mg/kg | 39.1% | 24.9% |
| O=C1CCC(c2ccc(-c3ccccc3)cc2)=NN1 | 0.513 mg/kg | 18.8% | 20.9% |
| CC(=O)Nc1ccc(C2=NNC(=O)CC2)cc1 | 0.0113 mg/kg | 8.8% | 15.1% |
| O=C1CCC(c2ccc3c(c2)CCCN3)=NN1 |  | 37% | 12% |
| O=C1CCC(c2ccc(-n3ccnc3)cc2)=NN1 [IMAZODAN] | 0.0501 mg/kg | 16.9% | 28.4% |

From ChEMBL document CHEMBL1124287, “Imidazole-pyridine bioisosterism: comparison of the inotropic activities of pyridine- and imidazole-substituted 6-phenyldihydropyridazinone cardiotonics” (1988)
